Laboratory results from ChEMBL document CHEMBL1144876, “Benzodiazepines as potent and selective bradykinin B1 antagonists” (J Med Chem, 2003).

Legend:
B1 bradykinin receptor [1] = biological target: T1, B1 bradykinin receptor (Homo sapiens, UniProt P46663); experiment: Inhibition of human bradykinin B1 receptor
T1 sequence (P46663 whole entry): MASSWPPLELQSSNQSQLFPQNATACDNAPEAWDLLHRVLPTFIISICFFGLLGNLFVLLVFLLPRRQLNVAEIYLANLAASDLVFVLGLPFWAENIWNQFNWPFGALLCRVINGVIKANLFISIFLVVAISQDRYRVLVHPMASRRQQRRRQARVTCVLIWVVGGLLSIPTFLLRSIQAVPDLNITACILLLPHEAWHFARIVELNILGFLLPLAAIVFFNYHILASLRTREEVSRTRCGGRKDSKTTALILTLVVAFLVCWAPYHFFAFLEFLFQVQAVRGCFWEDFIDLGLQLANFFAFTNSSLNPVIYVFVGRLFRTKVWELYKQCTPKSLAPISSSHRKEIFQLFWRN

B1 bradykinin receptor [2] = biological target: T1, B1 bradykinin receptor; experiment: Compound was tested for inhibition against human bradykinin B1 receptor using FLIPR assay
[3] = Half life after intravenous administration in rat; type: ADME, organism-based; settings: in vivo
[4] = Oral bioavailability in rat; type: ADME, organism-based; settings: in vivo
B1 bradykinin receptor [5] = biological target: T2, B1 bradykinin receptor (Rattus norvegicus, UniProt P97583); experiment: Compound was tested for inhibition against rat Bradykinin receptor B1 using FLIPR assay
T2 sequence (P97583 whole entry): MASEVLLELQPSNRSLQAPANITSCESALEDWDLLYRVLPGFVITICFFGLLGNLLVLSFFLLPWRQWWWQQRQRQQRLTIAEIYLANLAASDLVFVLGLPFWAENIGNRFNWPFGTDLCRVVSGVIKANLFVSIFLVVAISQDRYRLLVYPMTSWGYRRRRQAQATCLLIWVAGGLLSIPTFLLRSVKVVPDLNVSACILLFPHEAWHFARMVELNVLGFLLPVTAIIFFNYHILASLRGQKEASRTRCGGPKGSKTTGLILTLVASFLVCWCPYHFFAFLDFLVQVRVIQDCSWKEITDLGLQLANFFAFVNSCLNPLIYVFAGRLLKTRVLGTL

B1 bradykinin receptor [6] = biological target: T2, B1 bradykinin receptor; experiment: Compound was tested for inhibition against rat Bradykinin receptor B1
In short: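 Radioligand binding using the appropriate radioligand on CHO cells stably expressing rat bradykinin B1 receptor; Ki (nM) determined radiometrically; interassay variability about 10%.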

Structure (SMILES)	Ki (B1 bradykinin receptor [1]) [µM]	IC50 (B1 bradykinin receptor [2]) [µM]	half-life [3] [h]	bioavailability [4] [%]	IC50 (B1 bradykinin receptor [5]) [µM]	Ki (B1 bradykinin receptor [6]) [µM]
CCCN1C(=O)[C@@H](NC(=O)Nc2ccc(N3CCC(N4CCCCC4)CC3)cc2)N=C(C2CCCCC2)c2ccccc21	1.02	2.2	–	–	–	–
CCCN1C(=O)[C@H](NC(=O)Nc2ccc(N3CCN(c4ccncc4)CC3)cc2)N=C(C2CCCCC2)c2ccccc21	0.00133	0.008	2.3	2.5	0.0242	–
CCCN1C(=O)[C@H](NC(=O)Nc2ccc(N3CCC(N4CCCCC4)CC3)cc2)N=C(C2CCCCC2)c2ccccc21	0.00573	0.0247	3.2	10	0.059	0.0183
O=C(CCCN1C(=O)CN=C(C2CCCCC2)c2ccccc21)Nc1ccc(N2CCC(N3CCCCC3)CC2)cc1	0.141	–	–	–	–	–
CCCN1C(=O)[C@H](NC(=O)Nc2ccc(N3CCN(c4ccncc4)CC3)cc2)N=C(CCc2ccccc2)c2ccccc21	–	–	2.7	3.4	0.0028	0.00092
CCCN1C(=O)C(NC(=O)Nc2ccc(N3CCN(c4ccccc4)CC3)cc2)N=C(C2CCCCC2)c2ccccc21 (configuration not stated)	> 10	–	–	–	–	–
CCCN1C(=O)C(NC(=O)Nc2ccc(N3CCC(c4ccncc4)CC3)cc2)N=C(CCc2ccccc2)c2ccccc21 (configuration not stated)	0.055	–	–	–	–	–
CCCN1C(=O)C(NC(=O)Nc2ccc(N3CCC(N(C)C)CC3)cc2)N=C(C2CCCCC2)c2ccccc21 (configuration not stated)	0.028	0.164	–	–	–	–
CCCN1C(=O)C(NC(=O)Nc2ccc(N3CCN(c4cccnc4)CC3)cc2)N=C(C2CCCCC2)c2ccccc21 (configuration not stated)	0.085	–	–	–	–	–
CCCN1C(=O)[C@H](NC(=O)Nc2ccc(N3CCC(N4CCCCC4)CC3)cc2)N=C(c2ccc(C)cc2)c2ccccc21	0.0134	0.0645	4.3	32	0.027	0.017
CCCN1C(=O)[C@H](NC(=O)Nc2ccc(N3CCC(N4CCCCC4)CC3)cc2)N=C(CCc2ccccc2)c2ccccc21	0.00137	0.00483	2.4	4.9	0.00725	0.00197
CCCN1C(=O)C(NC(=O)Nc2ccc(N3CCCCC3)cc2)N=C(C2CCCCC2)c2ccccc21 (configuration not stated)	> 10	–	–	–	–	–
CCCN1C(=O)C(NC(=O)Nc2ccc(N3CCN(c4ccccn4)CC3)cc2)N=C(C2CCCCC2)c2ccccc21 (configuration not stated)	0.0975	–	–	–	–	–
